Bioassay records deposited in PubChem BioAssay by Johns Hopkins Ion Channel Center.
KCNK3 block = human KCNK3 channel inhibitors, primary screen, CHO cells, FluxOR thallium flux, B-score. hit rate 0.84% among 340,000. Potassium channel subfamily K member 3 (Homo sapiens), O14649. FluxOR fluorescence; hits give low values. B-score at 10 µM;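 active = B-score under library mean minus 4 SD, starting fluorescence ratio at most library mean plus 5 SD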;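 also: more negative B-score means stronger inhibition of thallium flux through KCNK3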
Target sequence (O14649 whole entry, looked up): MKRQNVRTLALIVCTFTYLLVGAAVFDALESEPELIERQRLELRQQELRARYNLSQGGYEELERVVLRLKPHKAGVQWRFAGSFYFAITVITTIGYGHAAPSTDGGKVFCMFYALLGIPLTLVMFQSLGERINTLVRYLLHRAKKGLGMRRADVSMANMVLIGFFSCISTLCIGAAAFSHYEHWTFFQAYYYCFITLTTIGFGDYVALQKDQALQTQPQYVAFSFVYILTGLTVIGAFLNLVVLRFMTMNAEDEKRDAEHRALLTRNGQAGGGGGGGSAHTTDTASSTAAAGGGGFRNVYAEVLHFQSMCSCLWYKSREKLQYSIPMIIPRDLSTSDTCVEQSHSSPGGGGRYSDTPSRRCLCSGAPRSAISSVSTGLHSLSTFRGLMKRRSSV
KCNQ1 inh = inhibitors of human KCNQ1 channel, primary screen, cell-based, thallium flux, high-throughput | hit rate 1.3% among 310,000 | CHO-K1 KCNQ1, FluxOR thallium flux fluorescence; hits give high values | Potassium voltage-gated channel subfamily KQT member 1 (Homo sapiens), P51787 | B-score at 10 µM | AID 2642, 2010;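 active = compounds whose thallium flux B-score, printed positive for inhibition, exceeds three library SD while starting fluorescence stays within three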;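 also: channel opened by potassium depolarization with thallium stimulus after 20 min compound exposure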
KCNQ1 act = potentiators or activators of KCNQ1 channel, primary screen, cell-based, thallium flux, high-throughput. CHO-K1 KCNQ1, thallium flux FluxOR fluorescence; hits give high values. hit rate 0.35% among 310,000. Potassium voltage-gated channel subfamily KQT member 1 (Homo sapiens), P51787. B-score at 10 µM;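 active = fluorescence ratio B-score, a plate-corrected score, at least three library SD, with initial intensity B-score within 5 SD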
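Medium – assay buffer, equal DMSO in all wells · Material – CHO-K1 cell line with stable KCNQ1 potassium channel expression · Signal – kinetic FluxOR thallium fluorescence, 10-s 1-Hz baseline, 110-s post-stimulus read · Compound – single concentration per compound, DMSO matched to controls · Schedule – 37 °C overnight plating, 90-min dark dye load, 20-min compound pretreatment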
hERG rescue = hERG rescue from dofetilide block, primary screen, cell-based, CHO-hERG, FluxOR thallium flux, dofetilide IC70. activation (rescue from dofetilide block), less the hit threshold, % at 10 µM. dofetilide IC70 present. hit rate 0.51% among 310,000. Voltage-gated inwardly rectifying potassium channel KCNH2 (Homo sapiens), Q12809. AID 1511, 2009;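 active = activation above the mean of controls blocked by dofetilide plus 5 SD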;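 also: thallium influx through hERG after potassium depolarization seen as dye fluorescence rise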
KCNK9 block = KCNK9 potassium channel inhibitors, primary screen, HEK293 cells, thallium flux. Potassium channel subfamily K member 9 (Homo sapiens), Q9NPC2. FluxOR thallium flux fluorescence; hits give low values. B-score at 10 µM. hit rate 1.2% among 310,000;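 active = ratio B-score over 3 SD below the library mean, with starting fluorescence within 5 SD of its mean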;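 also: negative B-score means less thallium flux so channel inhibition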
KCNK9 inh conf = KCNK9 potassium channel inhibitors, confirmation, HEK293 cells, thallium flux, duplicate | shares compounds with KCNK9 block | FluxOR thallium flux fluorescence | inhibition, % at 10 µM | hit rate 43% among 4,900 | AID 492992, 2010;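 active = thallium signal inhibited by more than 5 SD of the compound-free buffer control wells, on both duplicate plates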;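 also: 0% = assay buffer control wells without compound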
Kir21 sel = mouse Kir2.1 channel inhibition, confirmation, selectivity assay for KCNK9 modulator project, cell-based, HEK293, thallium flux. inhibition, % at 10 µM. hit rate 4% among 4,900. Kir2.1 cells, FluxOR thallium flux fluorescence. shares compounds with KCNK9 block. AID 492993, 2010;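 active = thallium signal drop more than 5 SD beyond the mean of the no-compound control wells, seen in both duplicate plates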;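 also: signal is fluorescence rise after thallium addition divided by baseline fluorescence; plate controls were assay buffer only for no effect and full block by chlorpromazine control for full effect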
KCNK9 uninduced = thallium flux in non-induced HEK293 cells, confirmation, counter-screen for KCNK9 inhibitor project, cell-based, second counter screen, non-induced KCNK9-HEK293. shares compounds with KCNK9 block. FluxOR thallium flux. inhibition, % at 10 µM. hit rate 40% among 4,900;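 active = thallium signal drop beyond 5 SD of the untreated control mean, on both duplicate plates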;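 also: plate controls were buffer only IC0 wells for no effect and SID17386958 at its maximal inhibitory level for full effect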
An asterisk follows results filed as active; i = inactive; nt = no result shown. Compounds with a hit are over-represented: about 3.1% of the library has one in this group of screens.

SMILES	KCNK3 block	KCNQ1 inh	KCNQ1 act	hERG rescue	KCNK9 block	KCNK9 inh conf	Kir21 sel	KCNK9 uninduced
CCOc1ccc(NC(=S)NCCCc2ccccc2)cc1	i	i	i	-8.3	i	nt	nt	nt
CC1CCCN(C(=O)N2c3ccccc3Sc3ccccc32)C1 (stereo unspecified)	i	i	i	-10.9	-11.4*	52.0%*	i	43.5%*
CC(C)(C)c1ccc(C(=S)N2CCN(c3ccccc3)CC2)cc1	i	6*	i	-7.8	i	i	i	i
COc1ccc(S(=O)(=O)N2CCC(C(=O)NCCC(=O)Nc3ccc(Cl)cc3)CC2)cc1	i	i	i	-8.7	i	nt	nt	nt
C=C(C)Cn1c(CCNC(=O)C(C)C)nc2ccccc21	i	i	i	-13.2	i	i	i	i
N#Cc1ccc(-c2nc3cc(Cl)ccc3c(=O)n2O)cc1	i	i	i	-2.6	i	nt	nt	nt
CCOC(=O)C1(Cc2ccccc2Cl)CCN(Cc2csc(C(C)=O)c2)CC1	i	i	i	-24.4	i	nt	nt	nt
COCCCNC(=O)Cn1cnc2c(OCc3ccccc3)ncnc21	i	nt	nt	nt	nt	nt	nt	nt
COC(=O)Cn1c(=O)n(CCc2ccccc2)c(=O)c2c3c(sc21)CCCC3	i	i	i	-10.3	i	i	i	i
COc1ccc(NC(=S)N/N=C/c2cccn2Cc2ccccc2F)cc1	i	i	i	-5.9	i	nt	nt	nt
c1ccc(C[n+]2c(-c3ccccc3)csc2Nc2ccccc2)cc1	i	i	i	-4.1	-8.73*	35.0%*	i	32.5%*
CCCc1nnc(SCC(=O)Nc2ccccc2Cl)n1CC1CCCO1 (stereo unspecified)	i	i	i	-3.4	i	nt	nt	nt
CCN(C(=O)CC(C)C)c1nnc(Cn2nnc3ccccc32)s1	i	i	i	-12.1	i	nt	nt	nt
CCOc1ccc(NS(=O)(=O)c2ccc(C(=O)N(C)Cc3cccc(OC)c3OC)cc2)cc1	i	i	i	-11.7	i	i	i	i
O=C(COc1ccc(Cl)cc1)N(Cc1ccccc1)c1nc(-c2ccccc2)cs1	i	i	i	-13.3	i	nt	nt	nt
Cc1cc(Oc2ccc3ccccc3c2)nc(SCC(=O)c2ccccc2)n1	i	i	i	-10.1	-13.3*	75.5%*	i	38.5%*
Cc1noc(N)c1C(=O)Nc1ccc(F)cc1	i	i	i	-7.9	i	nt	nt	nt
COc1ccc(OC)c(NC(=O)c2cc(OC(C)=O)cc(C(=O)Nc3cc(OC)ccc3OC)c2)c1	i	i	i	-6.9	-9.52*	49.0%*	i	i
COc1ccc(CCCc2nnc(SCC(=O)Nc3cc(C)ccc3C)o2)cc1	i	i	i	1.0	i	i	i	i
O=C(O)c1ccccc1-c1nc2ccccc2[nH]1	i	i	i	-2.9	i	nt	nt	nt
C=CCCC(=O)Nc1nc(C)c(-c2csc(Nc3cc(OC)ccc3OC)n2)s1	i	i	i	-4.0	-8.73*	56.0%*	i	28.5%*
CCn1c(SC)nnc1-c1sc2cc(Cl)ccc2c1Cl	i	i	i	-12.0	-11.1*	59.5%*	i	36.5%*
Cc1ccc(/C=N/n2cnc3sc(C)c(C)c3c2=O)o1	i	i	i	-8.8	i	i	i	i
Cc1ccc2c(c1)N(C(=O)CCC(=O)Nc1ccccc1Cl)CC(C)O2 (stereo unspecified)	i	i	i	-11.2	i	i	i	i
COc1ccccc1C/C(N)=N/OC(=O)COc1cccc(C)c1	i	i	i	-8.9	i	i	i	i
SMILES	KCNK3 block	KCNQ1 inh	KCNQ1 act	hERG rescue	KCNK9 block	KCNK9 inh conf	Kir21 sel	KCNK9 uninduced
O=C(O)c1ccccc1N/N=C\c1ccnc2ccccc12	i	i	i	-9.3	i	nt	nt	nt
O=C(C1CCCN(S(=O)(=O)c2cccc3nsnc23)C1)N1CCc2ccccc21 (stereo unspecified)	i	i	i	-7.5	i	i	i	i
COc1cccc(-c2nn(C)c3sc(C(=O)NCc4ccc(C)o4)cc23)c1	i	i	i	-19.7	-13.7*	48.5%*	i	30.0%*
CCOc1cc(N2CCOCC2)c(OCC)cc1NC(=O)COc1cccc(CC)c1	i	nt	nt	nt	nt	nt	nt	nt
O=C(NCc1ccccc1)c1onc(CSc2ccccn2)c1C(=O)NCc1ccccc1	i	i	i	-6.5	i	i	i	i
COc1ccc(-c2nnc(SCc3cc(C)cc(C)c3)o2)cc1	i	i	i	-9.7	i	i	i	i
O=C(Nc1ccc(F)cc1)c1sccc1SCc1cccc(C(F)(F)F)c1	i	i	i	-8.5	-12.6*	62.0%*	46.0%*	47.5%*
CN(C)c1oc(-c2ccccc2Cl)nc1C#N	i	i	i	-3.2	i	nt	nt	nt
Cc1onc(-c2c(F)cccc2Cl)c1C(=O)OCC(=O)NC(c1ccccc1)c1ccccc1	i	i	i	-12.4	-8.33*	25.0%*	i	29.0%*
COc1ccc(OC)c(NC(=O)CSc2ncnc3sc(C)cc23)c1	i	nt	nt	nt	nt	nt	nt	nt
Cc1cc(C)c2nc(NNC(=O)c3ccc(S(=O)(=O)N4CCCC(C)C4)cc3)sc2c1 (stereo unspecified)	i	i	i	-12.2	i	i	i	i
Cc1noc(C)c1COC(=O)C1CCN(S(=O)(=O)c2ccc(F)cc2)CC1	i	nt	nt	nt	nt	nt	nt	nt
Clc1cccc(OCCN2CCN(CCOc3cccc(Cl)c3)CC2)c1	i	i	i	-23.3	i	i	i	i
Cc1cccc(-c2noc(CN(C(=O)C(c3ccccc3)c3ccccc3)C(C)C)n2)c1	-12.1*	6*	i	-8.9	-17.4*	53.5%*	i	i
